Screens: PubChem, several laboratories
In the library only some 2.1% were active in any assay of this set; here they are far more common.
CXCR6 block: inhibitors of human CXCR6 receptor; CHO-K1 PathHunter CXCR6 beta-arrestin, luminescence; inhibition, % at 20 µM; hit rate 0.36% among 360,000; in the data active means inhibition above about 34%, passing the limit was not always enough;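 further: antagonist mode with CXCL16 agonist at 10 nM final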
HTR2A ag: mouse HTR2A agonism via beta-arrestin recruitment | CHO-K1 mHTR2A beta-arrestin complementation, luminescence; percent of 30 µM serotonin response | hit rate 0.66% among 360,000 | activation, % at 7.6 µM | AID 624169 | P35363;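 active means activation above a run cutoff, the mean activation of all tested compounds plus 3 SD, cut at about 14% in these data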
APJ ag: activates the human apelin receptor APJ; P35414; CHO-K1 APJ PathHunter beta-arrestin, luminescence; 0% DMSO wells, 100% apelin; activation, % at 20 µM; hit rate 0.11% among 330,000; AID 2520;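 active means activation more than six SD over the plate average, tested at 20 µM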
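Assay system: engineered CHO-K1 APJ arrestin reporter cells; Amount: 1000 CHO-K1 reporter cells seeded per well; Dosing: one dose, 20 µM compound, 1% DMSO; Times: compound stimulation 90 min at 25 °C, detection 60 min; Measured by: luminescent beta-gal fragment complementation, chemiluminescent substrate; Read-out: APJ–arrestin association signal; Controls: DMSO vs Apelin-13 10 nM.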
CCR6 antag: blocks CCL20-driven beta-arrestin recruitment at human CCR6. hit rate 0.49% among 340,000. inhibition, % at 20 µM. P51684. CHO-K1 CCR6 PathHunter beta-arrestin, luminescence, CCL20-stimulated;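 active means compounds whose inhibition of the agonist-driven luminescence signal at 20 µM reaches about 50%, limit read from the data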;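 further: cells stimulated with CCL20 at 14 nM final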
EBI2 block: antagonists of human EBI2 receptor. P32249. EBI2 beta-arrestin recruitment, luminescence, 7a,25-OHC stimulated. inhibition, % at 5 µM. hit rate 0.81% among 360,000. AID 651636; in the data active means inhibition above about 38%;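 further: enzyme fragment complementation signal reports receptor beta-arrestin coupling in cells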
APJ antag: blocks the human apelin receptor APJ | hit rate 0.32% among 330,000 | P35414 | CHO-K1 APJ beta-arrestin complementation, luminescence | AID 2521 | inhibition, % at 20 µM;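 active means inhibition above about 40% at 20 µM, limit read from the data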;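 further: cells challenged with 10 nM apelin-13 agonist together with compound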
OPRM1 ag: activates human mu opioid receptor in HTR2A counterscreen | shares compounds with HTR2A ag | U2OS OPRM1 beta-arrestin PathHunter, luminescence; DMSO 0%, DAMGO 9.3 µM 100% | activation, % at 9.3 µM | hit rate 5.3% among 2,300;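 active means mean activation above the mean of DMSO-only wells plus 3 SD, cut at about 0.5% in these data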
Target sequence (P35372 whole entry, looked up): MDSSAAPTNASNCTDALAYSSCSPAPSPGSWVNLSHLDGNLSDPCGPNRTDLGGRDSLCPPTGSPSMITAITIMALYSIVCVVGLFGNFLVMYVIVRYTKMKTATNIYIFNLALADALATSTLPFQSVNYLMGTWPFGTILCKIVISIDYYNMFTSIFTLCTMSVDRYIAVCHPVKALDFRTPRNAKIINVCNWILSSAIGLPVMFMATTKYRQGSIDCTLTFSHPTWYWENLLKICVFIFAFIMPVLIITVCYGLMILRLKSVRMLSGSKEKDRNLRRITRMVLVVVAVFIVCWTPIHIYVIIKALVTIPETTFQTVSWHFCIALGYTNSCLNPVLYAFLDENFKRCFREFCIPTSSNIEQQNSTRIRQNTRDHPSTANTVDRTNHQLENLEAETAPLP
HTR2A ag conf: confirmation of mouse HTR2A serotonin receptor agonists | shares compounds with HTR2A ag | CHO-K1 PathHunter beta-arrestin recruitment, luminescence; DMSO 0%, 30 µM serotonin 100% | activation, % at 7.6 µM | hit rate 19% among 2,300;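 active means mean activation across triplicates above the hit threshold derived in the original primary screen, cut at about 15% in these data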
Each line names hits and unclear results; the compound was inactive in the other large screens (follow-up assays come after a bar, where shown).

Cc1cc(C)c(OCCCNCc2ccccc2)c(Br)c1	HTR2A ag 19.9 | OPRM1 ag inactive | HTR2A ag conf inactive
CN1CCc2cccc3c2[C@@H]1Cc1ccc(O)c(O)c1-3	HTR2A ag 37.8 | OPRM1 ag inactive | HTR2A ag conf 97.3
O=C(O)C1=CCCNC1	none
O=C(O)C1CC=CCC1C(=O)NCCc1csc(-c2ccccc2)n1 (stereo unspecified)	HTR2A ag 16 | OPRM1 ag inactive | HTR2A ag conf inactive
CCC(=O)NCc1csc(-c2cccs2)n1	HTR2A ag 38.6 | OPRM1 ag inactive | HTR2A ag conf inactive
CN(C)S(=O)(=O)c1cccc(-c2nn(-c3ccccc3)cc2/C=C(/C#N)C(=O)NCc2ccco2)c1	none
CC1CCN(S(=O)(=O)c2ccc(NC(=O)N3c4ccccc4Sc4ccccc43)cc2)CC1	none
COc1ccc2c(c1)C(O)C(CO)C(C(=O)O)C2 (stereo unspecified)	HTR2A ag 16 (no result: APJ ag, APJ antag) | OPRM1 ag inactive | HTR2A ag conf inactive
Cc1ccc(C)c2[nH]c(=O)c(CN(CCN3CCCC3)C(=O)Nc3ccc(F)cc3)cc12	HTR2A ag 17 | OPRM1 ag inactive | HTR2A ag conf inactive
CC1CCCN(C(=O)c2ccc3nc[nH]c3c2)C1 (stereo unspecified)	none
O=C(O)C1=CCNCC1	HTR2A ag 18 | OPRM1 ag inactive | HTR2A ag conf inactive
CCC(C)n1c(SCC(=O)NCc2ccco2)nnc1-c1cccc(S(=O)(=O)N2CCOCC2)c1 (stereo unspecified)	HTR2A ag 15 | OPRM1 ag inactive | HTR2A ag conf inactive
O=C1CC[C@@H](C(=O)N2CSC[C@H]2C(=O)O)N1	HTR2A ag 46.5 | OPRM1 ag inactive | HTR2A ag conf inactive
C=CCNC(=O)CN1CCN(C(c2ccccc2)c2ccccc2)CC1	none
CCc1cccc(NC(=O)CCc2nc(-c3cccs3)no2)c1	none
O=C(CN(c1ccc(F)cc1)S(=O)(=O)c1ccc2c(c1)OCCO2)N1CCOCC1	HTR2A ag 25 | OPRM1 ag inactive | HTR2A ag conf inactive
O=C(Nc1ccc(Oc2ccccc2)nc1)C1CCN(Cc2ccco2)CC1	none
O=C(O)/C=C/C(=O)NCCc1cccc(Cl)c1	HTR2A ag 26 | OPRM1 ag inactive | HTR2A ag conf inactive
CC(C)(C)c1ccc(COc2ccsc2C(=O)O)cc1	none
CCn1cc(CN2CCN(Cc3ccsc3)C(CCO)C2)cn1 (stereo unspecified)	HTR2A ag 15.1 | OPRM1 ag inactive | HTR2A ag conf inactive
Cc1ccn(CCNC(=O)C2CCC(=O)N(CCc3ccc(Cl)cc3)C2)n1 (stereo unspecified)	HTR2A ag 24.0 | OPRM1 ag inactive | HTR2A ag conf inactive
CN(Cc1nc(-c2ccccc2)no1)C(=O)c1ccco1	HTR2A ag 15.5 | OPRM1 ag inactive | HTR2A ag conf inactive
COc1cccc(C(=O)Oc2ccc3ccc(=O)oc3c2)c1	none
COC(=O)Cn1c(=NC(=O)CCS(=O)(=O)c2ccccc2)sc2c(OC)ccc(OC)c21	none
CCOc1ccccc1NC(=S)N1CCN(c2ccccc2)CC1	none
CCOC(=O)c1ccc(NC(=O)CCS(=O)(=O)Cc2ccccc2)cc1	HTR2A ag 15.3 | OPRM1 ag inactive | HTR2A ag conf inactive
COc1ccc2oc(-c3ccc(NC(=O)c4ccc(N5CCOCC5)c([N+](=O)[O-])c4)cc3)nc2c1	none
CNC[C@H](O)c1ccc(O)c(O)c1	HTR2A ag 50 | OPRM1 ag inactive | HTR2A ag conf 165
Cn1ncc(Br)c1NC(=O)Nc1ccc(Cl)cc1	none
CCc1ccc(NC(=O)CSc2nc(=O)n(CCCN3CCOCC3)c3c2CCCC3)cc1	none
CC(C)N(C)C1CCN(S(=O)(=O)c2ccc(-c3ccc(=O)[nH]n3)s2)CC1	none
CCC1CCCCN1Cc1nc2c(c(=O)n(C)c(=O)n2C)n1CC(C)C (stereo unspecified)	none
CCOC(=O)C1CCN(C(=O)Nc2ccccc2Cl)CC1	HTR2A ag 15 | OPRM1 ag inactive | HTR2A ag conf inactive
Cc1ccc(-c2nnc(-c3ccc(NC(=O)Cc4cccs4)cc3)o2)cc1	none
O=S(=O)(NCc1cccs1)c1ccc(Br)s1	none (no result: CXCR6 block, HTR2A ag, CCR6 antag, EBI2 block)
C(=C\c1ccccc1)/CSc1nnc(-c2ccccc2)n1Cc1ccco1	none
Cc1ccc(NC(=O)c2ccc(OC(=O)c3ccco3)cc2)cc1	HTR2A ag 18 | OPRM1 ag inactive | HTR2A ag conf inactive
Cc1ccc(N(C)S(=O)(=O)c2csc(C(N)=O)c2)cc1C	HTR2A ag 15 | OPRM1 ag inactive | HTR2A ag conf inactive
Oc1ccccc1/C=N/n1c2ccccc2c2ccccc21	HTR2A ag 15.8 | OPRM1 ag inactive | HTR2A ag conf inactive
COc1ccccc1NC(=O)CN1CCN(c2ccccn2)CC1	HTR2A ag 16.1 | OPRM1 ag inactive | HTR2A ag conf 37.1
Cc1ccc(S(=O)(=O)NC2=NCN(CCN3CCOCC3)CN2)cc1	HTR2A ag 17 | OPRM1 ag inactive | HTR2A ag conf inactive
CC(COc1ccccc1)N1CCC(CO)(Cc2ccccc2)CC1 (stereo unspecified)	HTR2A ag 29.1 | OPRM1 ag inactive | HTR2A ag conf 72.5
O=C(c1cc2ccccn2n1)N1CCN(c2ccccn2)CC1	HTR2A ag 17.4 | OPRM1 ag inactive | HTR2A ag conf inactive
CCn1c(SCC(=O)NC(C)(C)C)nnc1-c1ccoc1C	none
CSc1ccccc1NC(=O)CN1CCCCC1C (stereo unspecified)	none
